The source of these data is ChEMBL document CHEMBL1157676, “Carboxymethylated-kappa-casein: a convenient tool for the identification of polyphenolic inhibitors of amyloid fibril formation” (Bioorg Med Chem, 2010).

Test [1] can be described thus: Inhibition of reduced carboxymethylated kappa-casein fibril formation at 100 ug/mL measured every 5 mins after 1000 mins by thioflavin T staining-based binding assay. In a few lines: (§1)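 RCM-κ-CN (0.5 mg/mL final) in 50 mM sodium phosphate pH 7.2 with 10 µM ThT and test compound (final DMSO ≤1%), incubated at 37 °C unshaken in sealed plates. Fluorescence (ex 440/em 490 nm) was read every 5 min for 1000 min. %FFi = 100×(ΔFc−ΔFs)/ΔFc versus a 1% DMSO control. Duplicates.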

Test [2] in a line: Inhibition of reduced carboxymethylated kappa-casein fibril formation at 50 ug/mL measured every 5 mins after 1000 mins by thioflavin T staining-based binding assay. In a few lines:
as §1

Test [3] is described as follows: Inhibition of reduced carboxymethylated kappa-casein fibril formation measured every 5 mins after 1000 mins by thioflavin T staining-based binding assay. In a few lines: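 RCM-κ-CN fibrillation (0.5 mg/mL) at 37 °C, pH 7.2 phosphate (50 mM), 10 µM ThT, no shaking. ThT fluorescence 440/490 nm was read every 5 min over 1000 min. Duplicate samples. The positive control IC50 is the mean of four batches.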

Test [4] is described as follows: Inhibition of beta amyloid (1 to 42) fibril formation at 50 ug/mL by thioflavin T staining-based binding assay.
Test [5] can be described thus: Inhibition of reduced carboxymethylated kappa-casein fibril formation assessed as formation of shorter and stunted fibrils by transmission electron microscopy.
A short description of test [6]: Inhibition of beta amyloid (1 to 40) fibril formation.
Test [7] in a line: Inhibition of reduced carboxymethylated kappa-casein fibril formation at 5 ug/mL measured every 5 mins after 1000 mins by thioflavin T staining-based binding assay. In a few lines:
as §1

A short description of test [8]: Inhibition of beta amyloid (1 to 40) fibril formation by thioflavin T staining-based binding assay.
Test [9] is described as follows: Selectivity ratio of IC50 for reduced carboxymethylated kappa-casein fibril formation to IC50 for beta amyloid (1 to 40) fibril formation.
Test [10] is described as follows: Selectivity ratio of IC50 for reduced carboxymethylated kappa-casein fibril formation to IC50 for beta amyloid (1 to 42) fibril formation.
Test [11] in a line: Inhibition of beta amyloid (1 to 42) fibril formation by thioflavin T staining-based binding assay.
A short description of test [12]: Inhibition of beta amyloid (1 to 42) fibril formation.
Test [13] is described as follows: Inhibition of beta amyloid (1 to 40) fibril formation after 24 hrs by fluorimetry.
The nature of test [14]: Inhibition of reduced carboxymethylated kappa-casein fibril formation at 17 ug/mL measured every 5 mins after 1000 mins by thioflavin T staining-based binding assay. The procedure, abridged: as §1
Test [15] can be described thus: Inhibition of reduced carboxymethylated kappa-casein fibril formation at 12.5 ug/mL measured every 5 mins after 1000 mins by thioflavin T staining-based binding assay. The procedure, abridged:
as §1

Active and inactive are the calls of the source. The rule behind the calls is not given here.

For the compound `Oc1ccc([C@H]2Oc3cc(O)cc(O)c3C[C@H]2O)cc1`, in [1], the inhibition is 17%.

In the case of `O=C1c2c(O)cc(O)cc2O[C@H](c2ccc(O)c(O)c2)[C@H]1O` [(+)-TAXIFOLIN], the inhibition is 84% in test [2] and 57% in [4]. For the same compound, in [3], the IC50 was 40100 nM.

In test [2], `O=c1c(O)c(-c2ccccc2)oc2cc(O)cc(O)c12` [GALANGIN] displayed an inhibition of 68%. Further, the figures for the 50% inhibitory concentration (IC50) in test [3] and in [6] were 61000 nM and “Not Active”, respectively. Also, the inhibition entry in [5] was “Active”.

In the case of `COc1ccc(-c2coc3cc(O)ccc3c2=O)cc1O` [CALYCOSIN], in test [7], the inhibition came out at 1%. The IC50 result in test [6] was “Not Active”.

With `O=c1c(O)c(-c2ccc(O)cc2O)oc2cc(O)cc(O)c12` [MORIN], the inhibition in test [2] amounted to 99%; in test [4], 94%. Moreover, the IC50 was 240 nM in test [8], 49500 nM in test [3] and 670 nM in test [11]. Further, the results for the Ratio IC50 in test [9] and in [10] were 206 and 74, respectively.

Regarding `O=c1c(O)c(-c2ccc(O)cc2)oc2cc(O)ccc12`, in test [7], the inhibition was found to be 0%.

With `CC(=O)Oc1cc(OC(C)=O)c2c(=O)c(OC(C)=O)c(-c3ccc(OC(C)=O)c(OC(C)=O)c3)oc2c1`, the inhibition in test [2] came out at 90%. The compound further registered an IC50 in test [3] of 6800 nM. The inhibition result in [5] was “Active”.

In turn, `Oc1cc(O)c2c(c1)O[C@H](c1ccc(O)c(O)c1)[C@H](O)C2` [(-)-EPICATECHIN] had an inhibition in test [2] of 7%. In addition, the IC50 was 2800 nM in [8] and 5600 nM in test [11].

In the case of `O=c1c(O)c(-c2cc(O)c(O)c(O)c2)oc2cc(O)cc(O)c12` [MYRICETIN], the IC50 in test [8] was 290 nM; in test [12], 340 nM; in [13], 900 nM; in [11], 400 nM; in test [6] (read-out: IC50) it was 200 nM. Further, in test [5], the inhibition result was “Active”. In addition, the inhibition in test [14] was found to be 92%.

Compound `COc1ccc(-c2coc3cc(O)cc(O)c3c2=O)cc1` showed an inhibition in [7] of 0%.

Take `O=c1c(-c2ccc(O)cc2)coc2cc(O)ccc12` [DAIDZEIN]: the inhibition in [2] is 25%. For the same compound, in test [6], the IC50 result is reported as “Active”.

Consider `O=c1c(-c2ccc(O)cc2)coc2cc(O)cc(O)c12` [GENISTEIN], for which the inhibition in test [2] was found to be 95%; in test [4], 43%. The results for the IC50 in test [3] and in test [6] were 190000 nM and “Active”, respectively.

For the compound `O=c1c(O)c(-c2ccc(O)cc2)oc2cc(O)cc(O)c12` [KAEMPFEROL], the inhibition in test [2] was 86%. The IC50 is 1700 nM in test [8], 33000 nM in test [3] and 3200 nM in [11]. Besides, the Ratio IC50 in test [9] was determined as 20; in test [10], 10. Moreover, in [5], the inhibition entry is “Active”.

Compound `Oc1cc(O)c2c(c1)O[C@H](c1ccc(O)c(O)c1)[C@@H](O)C2` [CIANIDANOL] came in with an inhibition in test [2] of 0%. Besides, the IC50 in [8] is 2900 nM; in test [11], 5300 nM.

Turning to `O=c1c(O)c(-c2ccc(O)c(O)c2)oc2cc(O)cc(O)c12` [QUERCETIN], the inhibition stood at 84% in [2] and 95% in test [4]. Further, the IC50 was 240 nM in test [8], 13600 nM in test [3] and 720 nM in test [11]. Further, the Ratio IC50 in [9] turned out to be 20; in test [10], 10. Further, the inhibition entry in test [5] is “Active”.

Consider `CO/C(=C\c1ccc(OC)c(OC)c1)C(=O)c1c(O)cc(OC)cc1OC`, for which, in [2], the inhibition was 35%.

`COc1ccc2c(=O)c(O)c(-c3cc(OC)c(OC)cc3CO)oc2c1` registered an inhibition in test [15] of 0%.

`O=c1c(O)c(-c2cc(O)c(O)c(O)c2)oc2cc(O)ccc12` [ROBINETIN]: the IC50 in test [3] came to 13900 nM. Also, the inhibition result in [5] was “Active”. For the same compound, the inhibition in test [7] came to 89%.

Take `O=C(O[C@@H]1Cc2c(O)cc(O)cc2O[C@@H]1c1cc(O)c(O)c(O)c1)c1cc(O)c(O)c(O)c1` [EPIGALOCATECHIN GALLATE]: the inhibition in [2] and in [4] was 100% throughout. The Ratio IC50 is 20 in [9] and 10 in test [10]. In addition, the IC50 was 3700 nM in test [3] and 180 nM in test [6] (read-out: IC50).
